As usually defined, the inhibition is the change of the read-out against control, counted positive when it falls. Read a high inhibition as a response far below the control. What is called IC50 is the midpoint of a concentration-inhibition curve. Read a low IC50 as greater potency in that assay.

Each structure is given as a SMILES string. Calls of active or inactive are those of the source. The calls are words filed in the database; no cut-off is given here.

Experiment [1] deals with Tyrosine 3-monooxygenase (Rattus norvegicus) (UniProt P04177). The experiment is described as follows: Compound was tested to block the inhibition of tyrosine hydroxylase by apomorphine at 1 uM. In short, it runs like this: (§1)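 Tyrosine hydroxylase in synaptosomes, run essentially per Bronaugh and co-workers. Percent prevention of apomorphine inhibition = (% control activity with compound + Apo − % control with Apo)/(% control with compound alone − % control with Apo) × 100.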

Experiment [2] can be described thus: Compound was evaluated for in vitro inhibition of histamine activated adenylate cyclase in guinea pig cerebral cortex. In kind it is functional, tissue-based, Cavia porcellus. The procedure, abridged: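 Cell-free vesicle preparation from guinea pig cerebral cortex, preincubated with [³H]adenine to label the endogenous ATP pool as [³H]ATP. Test agents were then assessed for blocking histamine activation of adenylate cyclase.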

Experiment [3] deals with GABA-A receptor; anion channel. In words: Displacement of [3H]diazepam from GABA-A receptor in rat synaptosomal membranes. It is filed as cell membranes, Membrane. In short, it runs like this:
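Test agents over a wide concentration range, triplicate tubes per concentration. […] IC50 for inhibition of specific binding read graphically.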

The subject of experiment [4] is Rattus norvegicus. In words: Ability to reduce the incidence of metrazole-induced seizures in rats (administered perorally or at standard dose of 30 mg/kg ); Inactive. In kind it is functional, organism-based. On the set-up: dose 30 mg/kg.
The species entered for experiment [5] is Rattus norvegicus. The experiment is described as follows: Ability to inhibit the uptake of norepinephrine (NE) by crude synaptosomes from rat whole brain. It is filed as functional. The procedure, abridged: (§2)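 Crude synaptosomes from rat whole brain, per Thornberg and Moore with minor changes. Incubated 5 or 15 min with L-[3H]norepinephrine (20 or 21.2 nM unless otherwise specified) or [3H]serotonin (9.2-14 nM unless otherwise specified). Test agents dissolved in ethanol; final ethanol 1% (v/v).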

The species entered for experiment [6] is Rattus norvegicus. In words: Ability to inhibit the uptake of serotonin (5-HT) by crude synaptosomes from rat whole brain. It is filed as functional. The procedure, abridged:
as §2

The target in experiment [7] is Tyrosine 3-monooxygenase (Rattus norvegicus) (UniProt P04177). In words: Compound was tested to block the inhibition of tyrosine hydroxylase by apomorphine at 10 uM. In short, it runs like this: as §1

Tyrosine 3-monooxygenase (Rattus norvegicus), sequence (P04177 whole entry): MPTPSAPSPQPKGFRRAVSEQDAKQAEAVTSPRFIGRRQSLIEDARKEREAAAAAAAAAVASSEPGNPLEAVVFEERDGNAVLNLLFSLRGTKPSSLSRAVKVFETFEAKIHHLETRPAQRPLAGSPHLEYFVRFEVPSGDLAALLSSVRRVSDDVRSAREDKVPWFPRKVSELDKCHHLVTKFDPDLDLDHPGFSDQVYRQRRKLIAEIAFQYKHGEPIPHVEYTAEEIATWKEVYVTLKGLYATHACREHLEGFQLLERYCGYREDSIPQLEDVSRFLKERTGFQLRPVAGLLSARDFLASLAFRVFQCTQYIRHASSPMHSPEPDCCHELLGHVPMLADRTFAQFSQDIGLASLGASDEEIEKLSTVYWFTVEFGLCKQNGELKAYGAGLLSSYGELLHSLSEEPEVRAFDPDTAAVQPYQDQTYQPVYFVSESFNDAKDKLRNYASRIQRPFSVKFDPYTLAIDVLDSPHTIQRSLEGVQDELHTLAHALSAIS

With `O=C(CCCN1CCC(O)(c2ccc(Cl)cc2)CC1)c1ccc(F)cc1`, the inhibition in experiment [1] was 28%.

In turn, `CN1C(=O)CN=C(c2ccccc2)c2cc(Cl)ccc21` showed an inhibition in experiment [1] of 23%.

With `CN1CCN2c3ccc(Cl)c(-c4ccccc4)c3CNCC2C1` (stereo not drawn), the values for the IC50 in experiment [2] and in experiment [3] were greater than 50 µM and greater than 100 µM, respectively. Moreover, the ED50 result in the experiment on Rattus norvegicus [4] was “inactive”.

Regarding `CC1=NCC2CN(C)CCN2c2ccc(Cl)cc21` (stereo not drawn), the IC50 in experiment [2] was 5 µM; in experiment [3], greater than 100 µM. For the same compound, the ED50 result in the experiment on Rattus norvegicus [4] is “inactive”.

In the case of `CNCCCN1c2ccccc2CCc2ccccc21` [DESIPRAMINE], the results for the IC50 (in experiment [2]; in the experiment listed under Rattus norvegicus [5]; in the experiment filed under Rattus norvegicus [6]) were 10.5 µM, 0.08 µM and 6.5 µM, respectively.

Take `CN1CCN2c3ccccc3Cc3ccccc3C2C1` (stereo not drawn) [MIANSERIN]: the IC50 in experiment [2] stood at 0.19 µM; in the experiment filed under Rattus norvegicus [5], 36 µM; in the experiment filed under Rattus norvegicus [6], 35 µM.

As for `CN1CCN2c3ccc(Cl)cc3C(c3ccc(Cl)cc3)=NCC2C1` (stereo not drawn), the concentration for half-maximal inhibition (IC50) is greater than 50 µM in experiment [2] and greater than 100 µM in experiment [3]. Moreover, the ED50 entry with Rattus norvegicus [4] was “inactive”. For the same compound, the inhibition in experiment [7] was 10%.

For `CN(C)CCCN1c2ccccc2CCc2ccc(Cl)cc21` [CLOMIPRAMINE], the IC50 turned out to be 4.4 µM in experiment [2], 9.5 µM in the experiment listed under Rattus norvegicus [5] and 0.75 µM in the experiment filed under Rattus norvegicus [6].

Take `CN1CCN2c3ccc(Cl)cc3C(c3ccccc3)=NCC2C1` (stereo not drawn): the concentration for half-maximal inhibition (IC50) in experiment [2] and in experiment [3] was 9 µM in each case. In addition, in the experiment with Rattus norvegicus [4], the ED50 entry was “inactive”.

Turning to `CC(=O)N1Cc2c(ccc(Cl)c2-c2ccccc2)N2CCN(C)CC2C1` (stereo not drawn), the IC50 in experiment [3] is greater than 100 µM. Also, in the experiment with Rattus norvegicus [4], the ED50 entry was “inactive”.

In the case of `CN1CCN2c3ccc(Cl)cc3C(Cc3ccccc3)=NCC2C1` (stereo not drawn), the IC50 in experiment [2] was greater than 50 µM; in experiment [3] it was greater than 100 µM. Further, the ED50 result with Rattus norvegicus [4] was “inactive”.

Regarding `CN1CCN2c3ccc(Cl)cc3C(c3ccccc3Cl)=NCC2C1` (stereo not drawn), the IC50 was found to be 30 µM in experiment [2], 0.8 µM in experiment [3], 30 µM in the experiment filed under Rattus norvegicus [5] and 45 µM in the experiment filed under Rattus norvegicus [6].

The values are drawn from ChEMBL document CHEMBL1121601, “Synthesis and anxiolytic activity of a series of pyrazino[1,2-a][1,4]benzodiazepine derivatives” (J Med Chem, 1980).
